Measurements from different studies.
Protocols differ between the studies behind these lines.
PPO3: PPO3 (Agaricus bisporus, UniProt C7FF04)
HTR2A: 5-hydroxytryptamine receptor 2A (HTR2A, Homo sapiens, UniProt P28223)

COc1cc(/C=C/C(=O)O)ccc1OCc1cn(CC(=O)Nc2ccccc2Cl)nn1
inhibition (PPO3; enzyme activity, inhibitor; 40 µM): 16.2%

c1cncc([C@@H]2CCCN2)c1
inhibition (HTR2A; ligand displacement; 50 µM): -7.27%

CC(C)CC(=O)OC[C@H]1O[C@@](C#N)(c2ccc3c(N)ncnn23)[C@H](O)[C@@H]1O
inhibition (HTR2A; cell-free assay; 20 µM): 5%

COc1cc(/C=C/C(=O)O)ccc1OCc1cn(CC(=O)Nc2ccccc2)nn1
inhibition (PPO3; enzyme activity, inhibitor; 40 µM): 10.4%

COc1cc2c(cc1OC)-c1c(OC)c(OC)cc3c1[C@H](C2)N(C)CC3 (racemic)
inhibition (HTR2A; ligand displacement, radioligand; 10 µM): 34%

COc1cc(/C=C/C(=O)O)ccc1OCc1cn(CC(=O)NCCc2ccccc2)nn1
inhibition (PPO3; enzyme activity, inhibitor; 40 µM): 10.4%

COc1cc2c3c(c1OC)-c1c(cccc1OC)CC3N(C)CC2 (racemic)
inhibition (HTR2A; ligand displacement, radioligand; 10 µM): 42%

COc1cc(/C=C/C(=O)O)ccc1OCc1cn(CC(=O)Nc2ccc([N+](=O)[O-])cc2C)nn1
inhibition (PPO3; enzyme activity, inhibitor; 40 µM): 44.9%

COc1cc2c3c(c1OC)-c1c(OC)ccc(Cl)c1CC3N(C)CC2 (racemic)
inhibition (HTR2A; ligand displacement, radioligand; 10 µM): 70%

CC[C@H](C)[C@@H](C(=O)N1CCC[C@H]1c1nccs1)N(C)C(=O)[C@H](CC(C)C)N(C)C(=O)[C@H](Cc1ccc(OC)cc1)N(C)C(=O)/C=C(\C)OC
inhibition (Cannabinoid receptor 1 (CNR1, Homo sapiens, UniProt P21554); β-arrestin recruitment, antagonist; 20 µM): 53%

COc1cc2c3c(c1OC)-c1c(OC)ccc(Br)c1CC3N(C)CC2 (stereo not drawn)
inhibition (HTR2A; ligand displacement, radioligand; 10 µM): 80%

CN1CCC[C@H]1c1cccnc1
inhibition (Kappa-type opioid receptor (OPRK1, Homo sapiens, UniProt P41145); ligand displacement; 50 µM): -10.9%
